As a reminder, the inhibition is the share of the control response that was lost under treatment. As a reminder, the IC50 is the concentration at which inhibition is half-maximal. The Ki is a dissociation constant, usually derived from enzyme kinetics or from competition with a known ligand.

The source of these data is ChEMBL document CHEMBL4732066, “SP1-independent inhibition of FOXM1 by modified thiazolidinediones” (Eur J Med Chem, 2021).

The nature of assay [1]: Downregulation of FOXM1 expression in human MDA-MB-231 cells at 40 uM after 48 hrs by Western blot analysis relative to control. The assay is classed as functional. In short, it runs like this:
(§1)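 MDA-MB-231 cells (RPMI, 10% FBS, 37 °C, 5% CO2) were treated in 6-well plates and lysed in RIPA buffer for 30 min after ice-cold PBS washes. Protein was quantified by Bradford and equal amounts run on 10% SDS-PAGE, then transferred to nitrocellulose and blocked in 10% milk/TBST for 45 min. Primary antibody was used at 1:1000 at 4 °C overnight, secondary for 45 min at RT, with chemiluminescent detection.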
A general note: A western blot detects proteins with antibodies after separation by electrophoresis.

Assay [2] concerns MDA-MB-231. Kind of assay: Effect on SP1 expression in human MDA-MB-231 cells at 80 uM after 24 hrs by Western blot analysis. The assay is classed as functional, cell-based. In outline: as §1
In another assay the target is T1, Forkhead box protein M1 (Homo sapiens, UniProt Q08050).
T1 sequence (Q08050 whole entry): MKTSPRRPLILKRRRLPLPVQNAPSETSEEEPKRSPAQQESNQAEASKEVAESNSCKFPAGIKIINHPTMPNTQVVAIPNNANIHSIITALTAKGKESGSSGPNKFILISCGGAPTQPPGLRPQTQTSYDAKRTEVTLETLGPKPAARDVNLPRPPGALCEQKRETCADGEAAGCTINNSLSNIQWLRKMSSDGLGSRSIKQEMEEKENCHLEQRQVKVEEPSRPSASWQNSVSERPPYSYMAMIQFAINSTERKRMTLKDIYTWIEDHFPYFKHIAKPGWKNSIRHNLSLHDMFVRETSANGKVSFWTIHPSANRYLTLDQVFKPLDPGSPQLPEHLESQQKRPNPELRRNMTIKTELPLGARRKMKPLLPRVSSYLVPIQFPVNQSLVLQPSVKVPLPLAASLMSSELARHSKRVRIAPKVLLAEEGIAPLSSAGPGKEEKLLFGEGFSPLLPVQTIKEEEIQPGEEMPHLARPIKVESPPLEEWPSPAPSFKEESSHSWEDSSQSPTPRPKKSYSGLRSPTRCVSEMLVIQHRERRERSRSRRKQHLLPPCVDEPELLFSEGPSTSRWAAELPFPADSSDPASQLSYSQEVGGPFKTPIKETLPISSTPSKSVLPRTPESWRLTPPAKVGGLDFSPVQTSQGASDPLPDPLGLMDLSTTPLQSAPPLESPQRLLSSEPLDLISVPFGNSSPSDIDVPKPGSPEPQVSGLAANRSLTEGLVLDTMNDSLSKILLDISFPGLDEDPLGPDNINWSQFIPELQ
Kind of assay: Binding affinity to recombinant FOXM1 DBD (unknown origin) expressed in Escherichia coli BL21 (DE3) assessed as disruption of FOXM1-DNA complex preincubated for 1.5 hrs followed by DNA addition measured after 20 mins by EMSA. A general note: A gel shift assay detects complexes by their altered migration in electrophoresis.

Assay [3] deals with T2, Forkhead box protein M1 (Homo sapiens) (UniProt Q08050).
T2 sequence (whole entry): T1 sequence (Q08050 whole entry)
Kind of assay: Inhibition of FOXM1 transcriptional activity in human MDA-MB-231 cells at 40 uM after 12 hrs by luciferase reporter gene assay. It counts as cell-based. In short, it runs like this:
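MDA-MB-231 cells were transiently transfected with equal amounts of 6x-FOXM1 firefly luciferase reporter and empty pGL4.10 backbone. After 24 h, cells were drug-treated for 12 h, PBS-washed and lysed in reporter lysis buffer. Firefly luciferase activity was read on equal total protein per lysate, in triplicate, with significance by one-way ANOVA.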
On the technique in general: In a reporter assay the amount or activity of a reporter protein is the signal.

The test system of assay [4] is MDA-MB-231. Kind of assay: Downregulation of SP1 expression in human MDA-MB-231 cells at 80 uM after 24 hrs by Western blot analysis. It counts as functional, cell-based. In outline: as §1

The source made the active and inactive calls. The calls are words filed in the database; no cut-off is given here.

On to `O=C1NC(=O)/C(=C/c2ccc(OCc3ccc(C(F)(F)F)cc3)cc2)S1`, for which, in assay [1], the inhibition at 40 µM was more than 90%. In the case of `COC(=O)c1ccc(COc2ccc(/C=C3\SC(=O)NC3=O)cc2OC)cc1`, the inhibition at 40 µM in assay [1] turned out to be 80%. On to `COc1ccc(/C=C2\SC(=O)NC2=O)cc1OCc1ccc([N+](=O)[O-])cc1`, for which, in assay [1], the inhibition at 40 µM was more than 90%. In assay [1], `COC(=O)c1ccc(COc2ccc(/C=C3\SC(=O)NC3=O)cc2[N+](=O)[O-])cc1` showed an inhibition at 40 µM of 80%.

`O=C1NC(=O)/C(=C/c2ccc(OCc3ccc([N+](=O)[O-])cc3)c([N+](=O)[O-])c2)S1`: the inhibition at 40 µM in assay [1] was 80%. With `COc1cc(/C=C2\SC(=O)NC2=O)ccc1OCc1ccc([N+](=O)[O-])cc1`, the inhibition at 40 µM in assay [1] amounted to 80%. In assay [1], `O=C1NC(=O)/C(=C/c2ccc(OCc3ccc([N+](=O)[O-])cc3)cc2)S1` yielded an inhibition at 40 µM of 80%. `COc1cc(/C=C2\SC(=O)NC2=O)ccc1OCc1ccc(C(F)(F)F)cc1`: the result with MDA-MB-231 [2] was inactive. This molecule also gave an inhibition at 40 µM in assay [1] of more than 90%.

In assay [1], `Nc1c(C(=O)Nc2ccc(F)cc2)sc2nc(-c3cccs3)cc(C(F)(F)F)c12` yielded an inhibition at 40 µM of 80%. `COc1ccc(/C=C2\SC(=O)NC2=O)cc1OCc1ccc(C(F)(F)F)cc1`: at 40 µM the inhibition in assay [1] was 80%. Regarding `Cc1c(C)c2c(c(C)c1O)CCC(C)(COc1ccc(CC3SC(=O)NC3=O)cc1)O2` (stereo unspecified) [TROGLITAZONE], the IC50 on Forkhead box protein M1 was 122 µM. In addition, the Ki on Forkhead box protein M1 amounted to 0.052 µM. Also, the inhibition entry (in assay [3]; with MDA-MB-231 [4]) was “Active” each time. The same molecule displayed an inhibition at 40 µM in assay [1] of 80%.
